Laboratory results from ChEMBL document CHEMBL1152957, “Synthesis and biological evaluation of novel 4-azaindolyl-indolyl-maleimides as glycogen synthase kinase-3beta (GSK-3beta) inhibitors” (Bioorg Med Chem, 2009).
Active and inactive are the calls of the source. The rule behind the calls is not given here.

Assays:
[1] = biological target: T1, Glycogen synthase kinase-3 beta (Homo sapiens, UniProt P49841); experiment: Inhibition of GSK3-beta in human SH-Sy5Y cells assessed as reduction of amyloid beta (25-35)-induced Tau hyperphosphorylation at Ser396 at 10 uM treated 1 hr before amyloid beta (25-35) challenge measured after 6 hrs by Western blotting; assay type: cell-based
Method in brief: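 SH-SY5Y cells from ATCC kept in 1:1 DMEM:Ham's F12 with 10% FBS and penicillin/streptomycin under 5% CO2. Grown to about 80% confluence and serum-starved 12 h. Inhibitor added for 1 h, then amyloid beta 25–35 for 6 h. Lysed in SDS loading buffer and run on 10% SDS-PAGE. Western blot on PVDF with rabbit anti-Tau pS396 and ECL detection.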
Target sequence in this assay (P49841 whole entry, looked up): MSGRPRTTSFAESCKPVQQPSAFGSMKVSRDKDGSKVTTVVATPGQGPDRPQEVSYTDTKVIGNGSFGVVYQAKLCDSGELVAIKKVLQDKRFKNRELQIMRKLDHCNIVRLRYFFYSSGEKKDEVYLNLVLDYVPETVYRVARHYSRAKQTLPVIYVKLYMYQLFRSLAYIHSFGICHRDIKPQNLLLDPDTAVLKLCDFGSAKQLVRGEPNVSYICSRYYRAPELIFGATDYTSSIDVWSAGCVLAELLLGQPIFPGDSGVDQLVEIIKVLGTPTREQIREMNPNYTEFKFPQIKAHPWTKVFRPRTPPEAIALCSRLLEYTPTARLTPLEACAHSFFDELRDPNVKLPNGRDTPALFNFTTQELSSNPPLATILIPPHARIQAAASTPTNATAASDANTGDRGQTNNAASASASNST

[2] = biological target: T1, Glycogen synthase kinase-3 beta; experiment: Inhibition of recombinant GST-GSK3beta expressed in Escherichia coli BL21 (DE3)
Target sequence in this assay (P49841 whole entry): as the sequence (P49841 whole entry, looked up) above

[3] = biological target: T2, Aurora kinase A (Homo sapiens, UniProt O14965); experiment: Inhibition of recombinant Aurora A expressed in Escherichia coli
T2 sequence (O14965 whole entry): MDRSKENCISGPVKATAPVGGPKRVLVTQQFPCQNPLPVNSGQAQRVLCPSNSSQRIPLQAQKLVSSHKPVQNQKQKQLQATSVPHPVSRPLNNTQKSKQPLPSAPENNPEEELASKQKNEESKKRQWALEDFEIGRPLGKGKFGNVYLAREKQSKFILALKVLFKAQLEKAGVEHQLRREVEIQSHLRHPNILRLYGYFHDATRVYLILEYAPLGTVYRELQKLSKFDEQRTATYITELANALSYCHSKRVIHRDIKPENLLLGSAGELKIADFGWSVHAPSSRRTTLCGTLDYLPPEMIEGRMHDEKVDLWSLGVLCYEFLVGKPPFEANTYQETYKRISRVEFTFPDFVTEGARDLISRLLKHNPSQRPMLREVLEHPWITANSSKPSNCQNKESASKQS

[4] = biological target: T3, Protein kinase C epsilon type (Homo sapiens, UniProt Q02156); experiment: Inhibition of recombinant PKCE expressed in Bac-to Bac baculovirus system
T3 sequence (Q02156 whole entry): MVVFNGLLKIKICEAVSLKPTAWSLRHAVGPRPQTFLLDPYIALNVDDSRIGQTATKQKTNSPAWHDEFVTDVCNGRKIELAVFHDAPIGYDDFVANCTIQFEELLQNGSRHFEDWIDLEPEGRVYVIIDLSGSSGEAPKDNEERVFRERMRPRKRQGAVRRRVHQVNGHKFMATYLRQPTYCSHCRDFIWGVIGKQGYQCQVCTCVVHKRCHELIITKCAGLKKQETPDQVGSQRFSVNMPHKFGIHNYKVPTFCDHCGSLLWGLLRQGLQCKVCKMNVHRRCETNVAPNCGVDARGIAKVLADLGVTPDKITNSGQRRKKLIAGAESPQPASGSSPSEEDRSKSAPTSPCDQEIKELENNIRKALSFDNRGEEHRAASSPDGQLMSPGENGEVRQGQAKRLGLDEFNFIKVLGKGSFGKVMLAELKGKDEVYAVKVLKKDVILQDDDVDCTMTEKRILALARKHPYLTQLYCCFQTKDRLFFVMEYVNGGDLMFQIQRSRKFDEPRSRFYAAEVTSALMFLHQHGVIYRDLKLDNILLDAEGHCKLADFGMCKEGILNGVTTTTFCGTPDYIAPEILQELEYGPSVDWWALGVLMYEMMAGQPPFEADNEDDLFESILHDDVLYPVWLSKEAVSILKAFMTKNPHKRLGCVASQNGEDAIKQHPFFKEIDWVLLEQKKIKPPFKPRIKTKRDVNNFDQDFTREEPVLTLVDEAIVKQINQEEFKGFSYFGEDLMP

[5] = biological target: Dual specificity mitogen-activated protein kinase kinase 1 (Homo sapiens, UniProt Q02750); experiment: Inhibition of recombinant MEK1 expressed in Escherichia coli
[6] = biological target: Mitogen-activated protein kinase 3 (Homo sapiens, UniProt P27361); experiment: Inhibition of recombinant ERK1 expressed in Escherichia coli
[7] = biological target: T4, Inhibitor of nuclear factor kappa-B kinase subunit beta (Homo sapiens, UniProt O14920); experiment: Inhibition of recombinant IKK2 expressed in Bac-to Bac baculovirus system
T4 sequence (O14920 whole entry): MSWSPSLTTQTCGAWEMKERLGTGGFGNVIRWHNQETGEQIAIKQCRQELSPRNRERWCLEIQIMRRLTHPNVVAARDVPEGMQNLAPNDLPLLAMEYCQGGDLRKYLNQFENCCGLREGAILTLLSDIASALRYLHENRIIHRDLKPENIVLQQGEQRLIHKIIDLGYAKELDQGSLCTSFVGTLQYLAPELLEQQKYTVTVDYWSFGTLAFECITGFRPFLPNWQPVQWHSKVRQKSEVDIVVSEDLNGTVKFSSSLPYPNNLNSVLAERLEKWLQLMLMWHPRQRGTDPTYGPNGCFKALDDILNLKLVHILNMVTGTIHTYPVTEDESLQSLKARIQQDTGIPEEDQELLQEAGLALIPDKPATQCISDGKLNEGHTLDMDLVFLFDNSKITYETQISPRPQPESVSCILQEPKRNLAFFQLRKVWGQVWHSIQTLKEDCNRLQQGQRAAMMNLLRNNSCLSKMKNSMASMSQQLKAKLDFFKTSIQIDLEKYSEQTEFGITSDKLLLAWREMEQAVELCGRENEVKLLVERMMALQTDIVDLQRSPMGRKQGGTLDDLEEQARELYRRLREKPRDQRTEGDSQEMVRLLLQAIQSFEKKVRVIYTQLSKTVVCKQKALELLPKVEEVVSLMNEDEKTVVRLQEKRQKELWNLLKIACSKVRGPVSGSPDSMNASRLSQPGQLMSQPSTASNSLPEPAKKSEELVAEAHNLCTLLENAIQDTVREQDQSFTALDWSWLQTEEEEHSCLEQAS

Chain of Mitogen-activated protein kinase 3 (P27361 whole entry): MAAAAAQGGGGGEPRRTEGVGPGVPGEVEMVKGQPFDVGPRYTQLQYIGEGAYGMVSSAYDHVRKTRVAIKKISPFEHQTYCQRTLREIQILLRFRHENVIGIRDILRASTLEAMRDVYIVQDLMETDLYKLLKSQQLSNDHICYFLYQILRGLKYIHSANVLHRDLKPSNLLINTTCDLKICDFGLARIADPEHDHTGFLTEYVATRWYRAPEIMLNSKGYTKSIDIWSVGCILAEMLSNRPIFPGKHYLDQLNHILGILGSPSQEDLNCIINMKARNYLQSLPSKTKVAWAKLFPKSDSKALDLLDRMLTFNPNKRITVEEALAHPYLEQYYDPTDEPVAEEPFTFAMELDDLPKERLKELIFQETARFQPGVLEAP
Chain of Dual specificity mitogen-activated protein kinase kinase 1 (Q02750 whole entry): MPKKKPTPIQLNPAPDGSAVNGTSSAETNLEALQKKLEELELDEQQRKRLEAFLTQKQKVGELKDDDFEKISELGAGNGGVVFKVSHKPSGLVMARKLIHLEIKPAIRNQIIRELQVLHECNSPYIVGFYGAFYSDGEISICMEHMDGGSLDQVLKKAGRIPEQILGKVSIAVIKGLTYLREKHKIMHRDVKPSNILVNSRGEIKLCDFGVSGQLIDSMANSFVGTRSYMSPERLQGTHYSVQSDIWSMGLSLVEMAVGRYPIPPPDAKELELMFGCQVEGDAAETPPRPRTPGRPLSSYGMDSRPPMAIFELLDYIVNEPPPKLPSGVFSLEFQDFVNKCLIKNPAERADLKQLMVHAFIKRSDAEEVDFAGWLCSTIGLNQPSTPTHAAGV

SMILES | Activity [1] | IC50 [2] [µM] | further results
O=C1C(c2cn(CCCn3ccnc3)c3ccccc23)=C(n2ccc3ncccc32)C(=O)N1c1ccccc1 | – | > 73.3 | –
CN(C)CCCn1cc(C2=C(n3ccc4ncccc43)C(=O)NC2=O)c2ccccc21 | – | 13.6 | –
Cn1cc(C2=C(c3cn(CCCN4CCOCC4)c4ccccc34)C(=O)NC2=O)c2ncccc21 | Active | 0.76 | IC50 [3]: > 40 µM; IC50 [4]: > 40 µM; IC50 [5]: > 40 µM; IC50 [6]: > 40 µM; IC50 [7]: > 40 µM
O=C1NC(=O)C(n2ccc3ncccc32)=C1c1c[nH]c2ccccc12 | – | 30.6 | –
O=C1NC(=O)C(n2ccc3ncccc32)=C1c1cn(CCCN2CCCCC2)c2ccccc12 | – | 12.4 | –
Cn1cc(C2=C(c3cn(CCN4CCOCC4)c4ccccc34)C(=O)NC2=O)c2ncccc21 | – | 0.9 | –
COc1ccc2c(c1)c(C1=C(n3ccc4ncccc43)C(=O)NC1=O)cn2CCCN(C)C | – | 22.5 | –
Cn1cc(C2=C(c3cn(CCCn4ccnc4)c4ccccc34)C(=O)NC2=O)c2ncccc21 | – | 0.66 | –
Cn1cc(C2=C(c3cn(CCCO)c4ccccc34)C(=O)NC2=O)c2ncccc21 | – | 1.14 | –
O=C1NC(=O)C(n2ccc3ncccc32)=C1c1cn(CCCN2CCOCC2)c2ccccc12 | – | 1.79 | –

Now from value to compound, other results behind:

Activity [1] | IC50 [2] [µM] | SMILES | further results
inactive | 0.85 | O=C1NC(=O)C(n2ccc3ncccc32)=C1c1cn(CCCCn2ccnc2)c2ccccc12 | –
Active | 0.14 | O=C1NC(=O)C(n2ccc3ncccc32)=C1c1cn(CCCn2ccnc2)c2ccc(Br)cc12 | IC50 [3]: > 40 µM; IC50 [4]: > 40 µM; IC50 [5]: > 40 µM; IC50 [6]: > 40 µM; IC50 [7]: > 40 µM
inactive | 0.95 | O=C1NC(=O)C(n2ccc3ncccc32)=C1c1cn(CCCn2ccnc2)c2cc(Br)ccc12 | –
– | 0.31 | O=C1NC(=O)C(n2ccc3ncccc32)=C1c1cn(CCCn2ccnc2)c2cc(F)ccc12 | –
inactive | 0.26 | O=C1NC(=O)C(n2ccc3ncccc32)=C1c1cn(CCn2ccnc2)c2ccccc12 | IC50 [3]: > 40 µM; IC50 [4]: > 40 µM; IC50 [5]: > 40 µM; IC50 [6]: > 40 µM; IC50 [7]: > 40 µM
– | 12.4 | CN(C)CCCn1cc(C2=C(n3ccc4ncccc43)C(=O)NC2=O)c2ccc(F)cc21 | –
inactive | 0.48 | COc1ccc2c(c1)c(C1=C(n3ccc4ncccc43)C(=O)NC1=O)cn2CCCn1ccnc1 | –
– | 0.55 | O=C1NC(=O)C(n2ccc3ncccc32)=C1c1cn(CCCn2ccnc2)c2ccccc12 | –
– | 2.26 | CN(C)CCCn1cc(C2=C(n3ccc4ncccc43)C(=O)NC2=O)c2ccc(Br)cc21 | –
